In ChEMBL document CHEMBL1141721, “Structure-toxicity relationship of aminoglycosides: correlation of 2'-amine basicity with acute toxicity in pseudo-disaccharide scaffolds” (Bioorg Med Chem, 2008):
In brackets after ≈: the same amount, converted by molar mass.

Key:
[1] = tested on: Escherichia coli; assay: Antimicrobial activity against Escherichia coli R477-100 by double-microdilution method; assay type: functional
[2] = Toxicity in iv dosed ICR mouse assessed as effect on mortality after 4 days; assay type: organism-based; conditions: in vivo
[3] = Inhibition of Pseudomonas aeruginosa APH(3')-2b assessed as rate of NADH absorbance decrease by pyruvate kinase/lactate dehydrogenase coupled assay
Summary of the method: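 Purified recombinant APH(3')-IIb, affinity-purified on a neomycin B column. ATP consumption followed by pyruvate kinase/lactate dehydrogenase coupling as NADH decrease at 340 nm. Buffer: 50 mM Tris-HCl pH 7.5, 40 mM KCl, 10 mM MgCl2, 1 mM ATP, 2.5 mM PEP. Neamine substrate 1–100 µM, inhibitor 0–1000 µM. 5 min preincubation at 37 °C, started with enzyme. Ki by nonlinear regression.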

[4] = tested on: Pseudomonas aeruginosa; assay: Activity of Pseudomonas aeruginosa APH(3')-2b assessed as rate of NADH absorbance decrease by pyruvate kinase/lactate dehydrogenase coupled assay
Summary of the method: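 Recombinant APH(3')-IIb purified on a neomycin B affinity column. Substrate neamine 1–100 μM, inhibitor 0–1000 μM. Preincubation 5 min at 37 °C, then started with enzyme. NADH loss read at 340 nm; Ki by nonlinear regression.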

[5] = tested on: Pseudomonas aeruginosa; assay: Antimicrobial activity against Pseudomonas aeruginosa ATCC 27853 by double-microdilution method; assay type: functional
[6] = tested on: Pseudomonas aeruginosa; assay: Antimicrobial activity against Pseudomonas aeruginosa 584/5 isolate by double-microdilution method; assay type: functional
[7] = tested on: Pseudomonas aeruginosa; assay: Antimicrobial activity against Pseudomonas aeruginosa 590 isolate by double-microdilution method; assay type: functional
Summary of the method: (§1)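 Double-microdilution method following NCCLS, starting at 384 µg/mL of compound with doubling dilutions. Run in triplicate (a table footnote says duplicates), with analogous results in three separate experiments.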

[8] = tested on: Bacillus subtilis; assay: Antimicrobial activity against Bacillus subtilis by double-microdilution method; assay type: functional; summary of the method: as §1
[9] = tested on: Escherichia coli; assay: Antimicrobial activity against Escherichia coli ATCC 25922 by double-microdilution method; assay type: functional
[10] = tested on: Staphylococcus epidermidis; assay: Antimicrobial activity against Staphylococcus epidermidis ATCC 12228 by double-microdilution method; assay type: functional; summary of the method: as §1
[11] = tested on: Escherichia coli; assay: Inhibition of translation in Escherichia coli S30 extract by coupled transcription/translation assay; assay type: functional
Summary of the method: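 E. coli S30 extract for circular DNA with pBES-Tluc plasmid, coupled transcription/translation. 25 µL reactions with varied aminoglycoside concentrations, 60 min at 37 °C, then 5 min on ice. Diluted into Tris-phosphate 25 mM pH 7.8 buffer with DTT, CDTA, glycerol, Triton X-100 and BSA. Luciferase luminescence read at once; IC50 fitted from concentration-response curves of at least two independent experiments.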

[12] = tested on: Escherichia coli; assay: Antimicrobial activity against Escherichia coli XL1 expressing APH(3')-1a by double-microdilution method; assay type: functional

## NC[C@@H]1CC[C@@H](N)[C@@H](O[C@H]2[C@H](O)[C@@H](O)[C@H](N)C[C@@H]2N)O1 [GENTAMINE C1A]
[1]
  MIC: 192 µg/mL (≈ 661 µM)
[2]
  LD50 at 96 h: 103 mg/kg
[3]
  Ki: 650 µM

## NC[C@H]1O[C@H](O[C@H]2[C@H](O)[C@@H](O)[C@H](N)C[C@@H]2N)[C@H](N)[C@@H](O)[C@@H]1O [NEAMINE]
[4]
  Km: 10.3 µM
  kcat: 1.7 s⁻¹
[1]
  MIC: 96 µg/mL (≈ 298 µM)
[2]
  LD50 at 96 h: 161 mg/kg

## CN[C@@H]1[C@@H](O)[C@@H](O[C@@H]2[C@@H](O)[C@H](O[C@H]3O[C@H](CN)[C@H]4OCO[C@@H]4[C@H]3N)[C@@H](N)C[C@H]2N)OC[C@]1(C)O
[5]
  MIC: 24 µg/mL (≈ 48.6 µM)
[6]
  MIC: 24 µg/mL (≈ 48.6 µM)
[7]
  MIC: 48 µg/mL (≈ 97.3 µM)
[8]
  MIC: 12 µg/mL (≈ 24.3 µM)
[9]
  MIC: 48 µg/mL (≈ 97.3 µM)
[10]
  MIC: 24 µg/mL (≈ 48.6 µM)
[1]
  MIC: 48 µg/mL (≈ 97.3 µM)
[2]
  LD50 at 96 h: 226 mg/kg
[11]
  IC50: 0.038 µM
[12]
  MIC: 12 µg/mL (≈ 24.3 µM)

## CNC1C(O)C(OC2C(N)CC(N)C(OC3OC(CN)CCC3N)C2O)OCC1(C)O (stereo not drawn) [GENTAMICIN C1A]
[7]
  MIC: 384 µg/mL (≈ 854 µM)
[8]
  MIC: 6 µg/mL (≈ 13.3 µM)
[10]
  MIC: 6 µg/mL (≈ 13.3 µM)

## NC[C@H]1O[C@H](O[C@H]2[C@H](O)[C@@H](O)[C@H](N)C[C@@H]2N)[C@H](N)[C@H]2OCO[C@@H]21
[1]
  MIC: > 384 µg/mL
[2]
  LD50 at 96 h: 303 mg/kg
[3]
  Ki: 642 µM
